Results published in ChEMBL document CHEMBL1128709, “Discovery and structure-activity relationships of sulfonamide ETA-selective antagonists” (J Med Chem, 1995).

Legend:
Oryctolagus cuniculus = species: Oryctolagus cuniculus; test: In vitro functional antagonistic testing by obtaining ET-1 concentration response curves in rabbit carotid artery rings in the presence or absence of antagonist.
How it was run: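 Concentration-response curves to ET-1 in rabbit carotid artery rings. KB determined when at least 3 antagonist concentrations were tested; apparent KB calculated when only one concentration was used.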

Endothelin-1 receptor = biological target: T1, Endothelin-1 receptor (Rattus norvegicus, UniProt P26684); test: Antagonism of [125 I]ET-1 binding to the rat endothelin receptor in vascular smooth muscle VSM-A10 cells.; assay type: cell-based
T1 sequence (P26684 whole entry): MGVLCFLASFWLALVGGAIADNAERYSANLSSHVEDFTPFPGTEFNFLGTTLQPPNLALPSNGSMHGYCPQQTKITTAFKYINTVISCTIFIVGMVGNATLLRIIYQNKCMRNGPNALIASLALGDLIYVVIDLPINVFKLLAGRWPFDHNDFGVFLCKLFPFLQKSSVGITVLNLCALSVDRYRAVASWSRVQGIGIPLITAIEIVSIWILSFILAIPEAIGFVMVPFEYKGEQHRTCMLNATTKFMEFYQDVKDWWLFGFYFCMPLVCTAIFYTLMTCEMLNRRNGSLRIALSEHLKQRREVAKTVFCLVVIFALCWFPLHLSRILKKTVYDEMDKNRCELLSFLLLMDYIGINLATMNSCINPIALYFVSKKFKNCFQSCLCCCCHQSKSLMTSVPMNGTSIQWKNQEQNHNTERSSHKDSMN

Rattus norvegicus = species: Rattus norvegicus; test: Tested for antagonistic activity against ET-1 induced increase in intracellular [Ca2+] in VSM-A10 cells.; assay type: functional, cell-based
How it was run: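 A10 cells challenged with 3 nM ET-1; the rise in free intracellular Ca2+ was measured with and without compound. Values reported as IC50.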

Row | Compound | IC50 (Endothelin-1 receptor) [µM] | Kb (Oryctolagus cuniculus; read-out: KB app) [µM] | further results
1 | Cc1noc(NS(=O)(=O)c2ccc(NCc3ccccc3)cc2)c1C | 9.8 | 100 | –
2 | Cc1noc(NS(=O)(=O)c2cccc3c(N(C)C)cccc23)c1Cc1ccccc1 | 50 | – | –
3 | CCOC(=O)c1c(C)noc1NS(=O)(=O)c1cccc2c(N(C)C)cccc12 | 31 | – | –
4 | Nc1ccc(S(=O)(=O)Nc2noc3c2CCCC3)cc1 | 32 | – | –
5 | Cc1noc(NS(=O)(=O)c2ccc(NC(=O)Nc3ccccc3)cc2)c1C | 38 | – | –
6 | CN(C)c1cccc2c(S(=O)(=O)Nc3onc4c3CCCC4)cccc12 | 153 | – | –
7 | O=S(=O)(Nc1nccs1)c1ccc(O)cc1 | 30 | – | –
8 | CC(C)(C)c1cc(NS(=O)(=O)c2ccc(N)cc2)no1 | > 32 | – | –
9 | Nc1ccc(S(=O)(=O)Nc2cc(-c3ccccc3)on2)cc1 | > 32 | – | –
10 | Cc1noc(NC(=O)c2ccc(N)cc2)c1C | > 32 | – | –
11 | Cc1cc(NS(=O)(=O)c2ccc(O)cc2)no1 | – | > 100 | –
12 | Cc1noc(NS(=O)(=O)c2cccc3c(N(C)C)cccc23)c1[N+](=O)[O-] | 17.3 | > 100 | –
13 | Cc1noc(NS(=O)(=O)c2cccc3c(N(C)C)cccc23)c1-c1ccccc1 | 15.9 | – | –
14 | Cc1noc(N(CC(=O)O)S(=O)(=O)c2ccc(N)cc2)c1C | > 32 | – | –
15 | Cc1noc(NS(=O)(=O)c2ccc(NCC(=O)O)cc2)c1C | 12 | – | –
16 | Cc1noc(NS(=O)(=O)c2ccc(O)cc2)c1C | – | > 100 | –
17 | Cc1cc(NS(=O)(=O)c2ccc(N)cc2)on1 | 28 | – | –
18 | CCCNc1ccc(S(=O)(=O)Nc2onc(C)c2C)cc1 | 27 | 40 | –
19 | Nc1ccc(S(=O)(=O)Nc2nncs2)cc1 | 57 | – | –
20 | Cc1noc(NS(=O)(=O)c2cccc3c(N)cccc23)c1C | – | > 10 | –
21 | CC(=O)Nc1cccc2cc(S(=O)(=O)Nc3onc(C)c3C)ccc12 | – | 40 | –
22 | CC(=O)Nc1cccc2c(S(=O)(=O)Nc3onc(C)c3C)cccc12 | – | – | Kb (Oryctolagus cuniculus): 11 µM
23 | Cc1noc(N(C)S(=O)(=O)c2ccc(N)cc2)c1C | > 32 | – | –
24 | CCCCN(CCCC)c1cccc2c(S(=O)(=O)Nc3onc(C)c3C)cccc12 | 15.9 | – | –
25 | Cc1noc(NS(=O)(=O)c2cccc3c(N(C)C)cccc23)c1C [BMS-182874] | – | – | Kb (Oryctolagus cuniculus): 0.52 µM
26 | Cc1cc(NS(=O)(=O)c2ccc(N)cc2)no1 [SULFAMETHOXAZOLE] | – | > 100 | –
27 | Nc1ccc(S(=O)(=O)Nc2nccs2)cc1 [SULFATHIAZOLE] | 69 | – | –
28 | Cc1onc(NS(=O)(=O)c2ccc(N)cc2)c1C [SULFATROXAZOLE] | – | – | IC50 (Rattus norvegicus): 40 µM
29 | CC(=O)N(c1onc(C)c1C)S(=O)(=O)c1ccc(N)cc1 [SULFISOXAZOLE ACETYL] | 13 | – | –
30 | Cc1noc(NS(=O)(=O)c2ccc(N)cc2)c1C [SULFISOXAZOLE] | – | > 100 | IC50 (Rattus norvegicus): 40 µM

The next lines start with results.

Row | IC50 (Endothelin-1 receptor) [µM] | Compound | Kb (Oryctolagus cuniculus; read-out: KB app) [µM] | further results
31 | 0.06 | Cc1onc(NS(=O)(=O)c2cccc3c(N(C)C)cccc23)c1C | 0.98 | –
32 | 8.9 | Cc1cc(NS(=O)(=O)c2cccc3c(N(C)C)cccc23)on1 | – | –
33 | 7.8 | Cc1[n-][o+]c(NS(=O)(=O)c2cccc([N+](=O)[O-])c2)c1C | – | –
34 | 0.13 | Cc1noc(NS(=O)(=O)c2cccc3c(N4CCCC4=O)cccc23)c1C | – | Kb (Oryctolagus cuniculus): 9.6 µM
35 | 1.4 | Cc1noc(NS(=O)(=O)c2cccc3ccc(N)cc23)c1C | – | –
36 | 0.88 | Cc1noc(NS(=O)(=O)c2cccc3c(NC(=O)C(C)C)cccc23)c1C | – | –
37 | 6.5 | Cc1noc(NS(=O)(=O)c2ccc(NC(=O)CN)cc2)c1C | – | –
38 | 1 | Cc1noc(NS(=O)(=O)c2ccc(F)cc2)c1C | 40 | –
39 | 3.05 | Cc1noc(NS(=O)(=O)c2cccc3c(NCCCCCc4ccccc4)cccc23)c1C | – | –
40 | 0.06 | CCNc1cccc2c(S(=O)(=O)Nc3onc(C)c3C)cccc12 | – | Kb (Oryctolagus cuniculus): 0.5 µM
41 | 0.15 | Cc1noc(NS(=O)(=O)c2cccc3c(NC(=S)Nc4ccccc4)cccc23)c1C | – | Kb (Oryctolagus cuniculus): 13 µM
42 | 1.76 | Cc1noc(NS(=O)(=O)c2cccc3c(N4CCCCC4)cccc23)c1C | 4 | –
43 | 4.1 | Cc1noc(NS(=O)(=O)c2ccc(NC(=S)Nc3ccccc3)cc2)c1C | – | –
44 | 0.08 | CCCCCNc1cccc2c(S(=O)(=O)Nc3onc(C)c3C)cccc12 | – | Kb (Oryctolagus cuniculus): 0.27 µM
45 | 1.17 | CCc1noc(NS(=O)(=O)c2cccc3c(N(C)C)cccc23)c1C | 3 | –
46 | 0.13 | CNc1cccc2c(S(=O)(=O)Nc3onc(C)c3C)cccc12 | – | Kb (Oryctolagus cuniculus): 1.6 µM
47 | 2.8 | Cc1noc(NS(=O)(=O)c2cccc3c(CN(C)C)cccc23)c1C | 20 | –

Row | IC50 (Endothelin-1 receptor) [µM] | Compound | Kb (Oryctolagus cuniculus; read-out: KB app) [µM] | further results
48 | 2.1 | CCCNc1cccc(S(=O)(=O)Nc2onc(C)c2C)c1 | – | Kb (Oryctolagus cuniculus): 70 µM
49 | 3.38 | COC(=O)c1cccc2c(S(=O)(=O)Nc3onc(C)c3C)cccc12 | – | –
50 | 4.9 | Cc1cnoc1NS(=O)(=O)c1cccc2c(N(C)C)cccc12 | – | –
51 | 0.13 | Cc1noc(NS(=O)(=O)c2cccc3c(N(C)C(C)C)cccc23)c1C | – | Kb (Oryctolagus cuniculus): 0.7 µM
52 | 0.27 | Cc1noc(NS(=O)(=O)c2cccc3c(N4CCCCC4=O)cccc23)c1C | 7 | –
53 | 0.29 | CCc1c(C)noc1NS(=O)(=O)c1cccc2c(N(C)C)cccc12 | 4 | –
54 | 0.4 | CCOC(=O)C(C)Nc1cccc2c(S(=O)(=O)Nc3onc(C)c3C)cccc12 (stereo not drawn) | – | Kb (Oryctolagus cuniculus): 3.1 µM
55 | 7.8 | Cc1noc(NS(=O)(=O)c2cccc3c(NCCC(c4ccccc4)c4ccccc4)cccc23)c1C | – | –
56 | 0.03 | Cc1noc(NS(=O)(=O)c2cccc3c(N4CCCC4)cccc23)c1C | – | Kb (Oryctolagus cuniculus): 0.28 µM
57 | 0.66 | Cc1noc(NS(=O)(=O)c2ccc3cc(N)ccc3c2)c1C | – | Kb (Oryctolagus cuniculus): 43 µM
58 | 7.8 | Cc1noc(NS(=O)(=O)c2cccc3c(O)cccc23)c1C | 100 | –
59 | 0.02 | Cc1noc(NS(=O)(=O)c2cccc3c(NC(C)C)cccc23)c1C | – | Kb (Oryctolagus cuniculus): 0.33 µM
60 | 5.4 | Cc1noc(NS(=O)(=O)c2cccc(-c3ccccc3)c2)c1C | – | –
61 | 1.96 | Cc1noc(NS(=O)(=O)c2cccc3c(NCCCC(=O)O)cccc23)c1C | 30 | –
62 | 2.89 | Cc1noc(NS(=O)(=O)c2cccc3c(C(C)(C)O)cccc23)c1C | – | –
63 | 0.59 | Cc1noc(NS(=O)(=O)c2cccc3c(NCc4ccccc4)cccc23)c1C | 0.9 | –
